Measurements as given in ChEMBL document CHEMBL4359813, “Synthesis and antimycobacterial activity of imidazo[1,2-b][1,2,4,5]tetrazines” (2019).
Values after ≈ are worked out from the molar mass of the structure shown. Active and inactive are the calls of the source. The calls are words filed in the database; no cut-off is given here.

Assays:
[1] = test system: Mycolicibacterium smegmatis; test: Antimycobacterial activity against Mycobacterium smegmatis atR14 assessed as decrease in drug resistance development at 15 ug/disc after 2 to 3 days by paper disc method; format: functional, organism-based
Outline: (§1)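 Mutant M. smegmatis strains were grown in Middlebrook 7H9/OADC/Tween/glycerol to OD600 1.2. Cultures were diluted 1:9:10 (culture:water:M290) and overlaid on M290 agar. Commercial or impregnated paper discs were applied and plates incubated 2–3 days at 37 °C. Inhibition halos were measured to 1 mm, run in triplicate, mean ± SD.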

[2] = test system: Mycolicibacterium smegmatis; test: Antimycobacterial activity against Mycobacterium smegmatis atR1 assessed as decrease in drug resistance development at 15 ug/disc after 2 to 3 days by paper disc method; format: functional, organism-based; outline: as §1
[3] = test system: Mycolicibacterium smegmatis; test: Antimycobacterial activity against Mycobacterium smegmatis atR8 assessed as decrease in drug resistance development at 15 ug/disc after 2 to 3 days by paper disc method; format: functional, organism-based
Outline: (§2)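 Drug-resistant M. smegmatis mc2 155 mutants, isolated on M290 agar with 3.5-4× MIC of compound and resistance re-confirmed, grown in Middlebrook 7H9 (OADC, 0.1% Tween-80, 0.4% glycerol) to OD600 1.2. Diluted 1:9:10 culture:water:M290 and poured as top layer on M290 agar. Impregnated paper discs applied; 37 °C for 2–3 days. Halos measured to nearest 1 mm; triplicates, mean ± SD versus control strain.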

[4] = test system: Mycolicibacterium smegmatis; test: Antimycobacterial activity against Mycobacterium smegmatis atR2 assessed as decrease in drug resistance development at 15 ug/disc after 2 to 3 days by paper disc method; format: functional, organism-based; outline: as §1
[5] = test system: Mycolicibacterium smegmatis; test: Antimycobacterial activity against Mycobacterium smegmatis atR11 assessed as decrease in drug resistance development at 15 ug/disc after 2 to 3 days by paper disc method; format: functional, organism-based; outline: as §1
[6] = test system: Mycolicibacterium smegmatis; test: Antimycobacterial activity against Mycobacterium smegmatis atR9 assessed as decrease in drug resistance development at 15 ug/disc after 2 to 3 days by paper disc method; format: functional, organism-based; outline: as §2
[7] = test system: Mycolicibacterium smegmatis; test: Antimycobacterial activity against Mycobacterium smegmatis atR17 in liquid medium after 48 hrs by two-fold serial dilution method; format: functional; details: atR17, 48 h
Outline: (§3)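 M. smegmatis resistant mutants were isolated on M290 agar containing 3.5-4× MIC of the test compound at 30°C and resistance was reconfirmed. MIC was then run in Lemco-Tw broth (Tween-80 0.05%). An overnight culture was diluted 1:200, and two-fold serial dilutions in DMSO were added. Plates were incubated at 37°C and 250 rpm for 48 h. MIC was read as the lowest concentration with no visible growth.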

[8] = test system: Mycolicibacterium smegmatis; test: Antimycobacterial activity against Mycobacterium smegmatis atR2 assessed as decrease in drug resistance development at 100 nmol/disc after 2 to 3 days by paper disc method; format: functional, organism-based; outline: as §1
[9] = test system: Mycolicibacterium smegmatis; test: Antimycobacterial activity against Mycobacterium smegmatis atR2 in liquid medium after 48 hrs by two-fold serial dilution method; format: functional; details: atR2, 48 h; outline: as §3
[10] = test system: Mycolicibacterium smegmatis; test: Antimycobacterial activity against Mycobacterium smegmatis MC2 155 in liquid medium after 48 hrs by two-fold serial dilution method; format: functional; details: MC2 155, 48 h
Outline: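 M. smegmatis mc2 155 grown overnight in Lemco-Tw broth, diluted 1:200 in fresh broth. […] Top wells could carry 4% DMSO. Incubated 48 h at 37 °C with shaking at 250 rpm. MIC is the lowest concentration with no visible growth.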

[11] = test system: Mycolicibacterium smegmatis; test: Antimycobacterial activity against Mycobacterium smegmatis atR9 assessed as decrease in drug resistance development at 100 nmol/disc after 2 to 3 days by paper disc method; format: functional, organism-based; outline: as §2
[12] = test system: Mycolicibacterium smegmatis; test: Antimycobacterial activity against Mycobacterium smegmatis atR1 assessed as decrease in drug resistance development at 100 nmol/disc after 2 to 3 days by paper disc method; format: functional, organism-based; outline: as §1
[13] = test system: Mycolicibacterium smegmatis; test: Antimycobacterial activity against Mycobacterium smegmatis atR9 in liquid medium after 48 hrs by two-fold serial dilution method; format: functional; details: atR9, 48 h; outline: as §3
[14] = test system: Mycobacterium tuberculosis; test: Antimycobacterial activity against Mycobacterium tuberculosis H37Rv in liquid medium; format: functional
Outline: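 M. tuberculosis H37Rv; MIC determined in liquid medium on the automated Bactec MGIT 960 system.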

[15] = test system: Mycolicibacterium smegmatis; test: Antimycobacterial activity against Mycobacterium smegmatis atR19 assessed as decrease in drug resistance development at 100 nmol/disc after 2 to 3 days by paper disc method; format: functional, organism-based; outline: as §1
[16] = test system: Mycolicibacterium smegmatis; test: Antimycobacterial activity against Mycobacterium smegmatis atR40 assessed as decrease in drug resistance development at 100 nmol/disc after 2 to 3 days by paper disc method; format: functional, organism-based; outline: as §2
[17] = test system: Mycolicibacterium smegmatis; test: Antimycobacterial activity against Mycobacterium smegmatis atR14 assessed as decrease in drug resistance development at 100 nmol/disc after 2 to 3 days by paper disc method; format: functional, organism-based; outline: as §1
[18] = test system: Mycolicibacterium smegmatis; test: Antimycobacterial activity against Mycobacterium smegmatis atR33 in liquid medium after 48 hrs by two-fold serial dilution method; format: functional; details: atR33, 48 h; outline: as §3
[19] = test system: Mycolicibacterium smegmatis; test: Antimycobacterial activity against Mycobacterium smegmatis atR14 in liquid medium after 48 hrs by two-fold serial dilution method; format: functional; details: atR14, 48 h; outline: as §3
[20] = test system: Mycolicibacterium smegmatis MC2 155; test: Inhibition of STPK in Mycobacterium smegmatis MC2 155 expressing aminoglycoside phophotransferase-8 assessed as growth inhibition at 50 nmol/disk after 18 hrs in presence of kanamycin by paper disk method
[21] = test system: Mycolicibacterium smegmatis; test: Antimycobacterial activity against Mycobacterium smegmatis atR11 assessed as decrease in drug resistance development at 100 nmol/disc after 2 to 3 days by paper disc method; format: functional, organism-based; outline: as §1
[22] = test system: Mycolicibacterium smegmatis; test: Antimycobacterial activity against Mycobacterium smegmatis atR10 in liquid medium after 48 hrs by two-fold serial dilution method; format: functional; details: atR10, 48 h; outline: as §3
[23] = test system: Mycolicibacterium smegmatis; test: Antimycobacterial activity against Mycobacterium smegmatis atR11 in liquid medium after 48 hrs by two-fold serial dilution method; format: functional; details: atR11, 48 h; outline: as §3
[24] = test system: Mycolicibacterium smegmatis; test: Antimycobacterial activity against Mycobacterium smegmatis atR1 in liquid medium after 48 hrs by two-fold serial dilution method; format: functional; details: atR1, 48 h; outline: as §3
[25] = test system: Mycolicibacterium smegmatis; test: Antimycobacterial activity against Mycobacterium smegmatis atR17 assessed as decrease in drug resistance development at 100 nmol/disc after 2 to 3 days by paper disc method; format: functional, organism-based; outline: as §1
[26] = test system: Mycolicibacterium smegmatis; test: Antimycobacterial activity against Mycobacterium smegmatis atR19 in liquid medium after 48 hrs by two-fold serial dilution method; format: functional; details: atR19, 48 h; outline: as §3
[27] = test system: Mycolicibacterium smegmatis; test: Antimycobacterial activity against Mycobacterium smegmatis atR10 assessed as decrease in drug resistance development at 100 nmol/disc after 2 to 3 days by paper disc method; format: functional, organism-based; outline: as §1
[28] = test system: Mycolicibacterium smegmatis; test: Antimycobacterial activity against Mycobacterium smegmatis atR8 assessed as decrease in drug resistance development at 100 nmol/disc after 2 to 3 days by paper disc method; format: functional, organism-based; outline: as §2
[29] = test system: Mycolicibacterium smegmatis; test: Antimycobacterial activity against Mycobacterium smegmatis MC2 155 in solid medium by two-fold serial dilution method; format: functional
Outline: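 M290 soybean-casein agar plates carried two-fold compound dilutions, 8–64 or 8–128 µg/ml, some with extra 20 or 25 µg/ml plates.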

[30] = test system: Mycolicibacterium smegmatis; test: Antimycobacterial activity against Mycobacterium smegmatis atR8 in liquid medium after 48 hrs by two-fold serial dilution method; format: functional; details: atR8, 48 h; outline: as §3
[31] = test system: Mycolicibacterium smegmatis; test: Antimycobacterial activity against Mycobacterium smegmatis atR37 assessed as decrease in drug resistance development at 100 nmol/disc after 2 to 3 days by paper disc method; format: functional, organism-based; outline: as §2
[32] = test system: Mycolicibacterium smegmatis; test: Antimycobacterial activity against Mycobacterium smegmatis atR40 in liquid medium after 48 hrs by two-fold serial dilution method; format: functional; details: atR40, 48 h; outline: as §3
[33] = test system: Mycolicibacterium smegmatis; test: Antimycobacterial activity against Mycobacterium smegmatis atR33 assessed as decrease in drug resistance development at 100 nmol/disc after 2 to 3 days by paper disc method; format: functional, organism-based; outline: as §1
[34] = test system: Mycolicibacterium smegmatis; test: Antimycobacterial activity against Mycobacterium smegmatis atR37 in liquid medium after 48 hrs by two-fold serial dilution method; format: functional; details: atR37, 48 h; outline: as §3
[35] = test system: Mycolicibacterium smegmatis; test: Antimycobacterial activity against Mycobacterium smegmatis atR10 assessed as decrease in drug resistance development at 100 ug/disc after 2 to 3 days by paper disc method; format: functional, organism-based; outline: as §1
[36] = test system: Mycolicibacterium smegmatis; test: Antimycobacterial activity against Mycobacterium smegmatis atR11 assessed as decrease in drug resistance development at 100 ug/disc after 2 to 3 days by paper disc method; format: functional, organism-based; outline: as §1
[37] = test system: Mycolicibacterium smegmatis; test: Antimycobacterial activity against Mycobacterium smegmatis atR40 assessed as decrease in drug resistance development at 100 ug/disc after 2 to 3 days by paper disc method; format: functional, organism-based; outline: as §2
[38] = test system: Mycolicibacterium smegmatis; test: Antimycobacterial activity against Mycobacterium smegmatis atR14 assessed as decrease in drug resistance development at 100 ug/disc after 2 to 3 days by paper disc method; format: functional, organism-based; outline: as §1
[39] = test system: Mycolicibacterium smegmatis; test: Antimycobacterial activity against Mycobacterium smegmatis atR37 assessed as decrease in drug resistance development at 100 ug/disc after 2 to 3 days by paper disc method; format: functional, organism-based; outline: as §2
[40] = test system: Mycolicibacterium smegmatis; test: Antimycobacterial activity against Mycobacterium smegmatis atR1 assessed as decrease in drug resistance development at 100 ug/disc after 2 to 3 days by paper disc method; format: functional, organism-based; outline: as §1
[41] = test system: Mycolicibacterium smegmatis; test: Antimycobacterial activity against Mycobacterium smegmatis atR8 assessed as decrease in drug resistance development at 100 ug/disc after 2 to 3 days by paper disc method; format: functional, organism-based; outline: as §2
[42] = test system: Mycolicibacterium smegmatis; test: Antimycobacterial activity against Mycobacterium smegmatis atR2 assessed as decrease in drug resistance development at 100 ug/disc after 2 to 3 days by paper disc method; format: functional, organism-based; outline: as §1

CC[C@H]1OC(=O)[C@H](C)[C@@H](O[C@H]2C[C@@](C)(OC)[C@@H](O)[C@H](C)O2)[C@H](C)[C@@H](O[C@@H]2O[C@H](C)C[C@H](N(C)C)[C@H]2O)[C@](C)(O)C[C@@H](C)C(=O)[C@H](C)[C@@H](O)[C@]1(C)O
Activity [1]: inactive
Activity [2]: inactive
Activity [3]: inactive
Activity [4]: inactive
Activity [5]: inactive
Activity [6]: inactive

Cc1cn(-c2nnc3ncc(SC(C)C)n3n2)cn1
MIC [7]: 128 µg/mL (≈ 465 µM)
Activity [8]: Active
MIC [9]: 128 µg/mL (≈ 465 µM)
MIC [10]: 232 µM (≈ 64 µg/mL)
Activity [11]: inactive
Activity [12]: inactive
MIC [13]: 128 µg/mL (≈ 465 µM)
MIC [14]: 90.8 µM (≈ 25 µg/mL)
Activity [15]: inactive
Activity [16]: inactive
Activity [17]: inactive
MIC [18]: 128 µg/mL (≈ 465 µM)
MIC [19]: 128 µg/mL (≈ 465 µM)
inhibition zone (IZ) [20]: 13 mm
Activity [21]: inactive
MIC [22]: 256 µg/mL (≈ 930 µM)
MIC [23]: 256 µg/mL (≈ 930 µM)
MIC [24]: 128 µg/mL (≈ 465 µM)
Activity [25]: inactive
MIC [26]: 128 µg/mL (≈ 465 µM)
Activity [27]: inactive
Activity [28]: inactive
MIC [29]: 90.8 µM (≈ 25 µg/mL)
MIC [30]: 256 µg/mL (≈ 930 µM)
Activity [31]: Active
MIC [32]: 128 µg/mL (≈ 465 µM)
Activity [33]: inactive
MIC [34]: 128 µg/mL (≈ 465 µM)

CO[C@H]1/C=C/O[C@@]2(C)Oc3c(C)c(O)c4c(O)c(c(/C=N/N5CCN(C)CC5)c(O)c4c3C2=O)NC(=O)/C(C)=C\C=C\[C@H](C)[C@H](O)[C@@H](C)[C@@H](O)[C@@H](C)[C@H](OC(C)=O)[C@@H]1C
Activity [35]: inactive
Activity [36]: inactive
Activity [37]: Active
Activity [38]: inactive
Activity [39]: Active
Activity [40]: inactive
Activity [41]: inactive
Activity [42]: inactive
